Assay results published in BindingDB's records for doi:10.1021/acs.jmedchem.8b02026 (Leiden University, 2019).

How the values were obtained:
[1] = target: T1, Adenosine receptor A3 (Homo sapiens, UniProt P0DMS8); test: Displacement of [3H]PSB11 from human A3 adenosine receptor expressed in CHO cell membranes measured after 2 hrs by scintillation spectrometric method
T1 sequence (P0DMS8 whole entry): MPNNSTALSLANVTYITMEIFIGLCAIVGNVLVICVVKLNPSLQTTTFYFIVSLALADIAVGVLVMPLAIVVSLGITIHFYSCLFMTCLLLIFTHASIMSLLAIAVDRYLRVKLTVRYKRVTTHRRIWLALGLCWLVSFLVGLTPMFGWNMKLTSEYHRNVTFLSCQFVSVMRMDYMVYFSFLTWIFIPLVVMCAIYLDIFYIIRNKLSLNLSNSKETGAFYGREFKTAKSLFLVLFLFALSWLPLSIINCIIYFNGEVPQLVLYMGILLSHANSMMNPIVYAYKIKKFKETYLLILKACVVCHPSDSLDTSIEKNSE

[2] = target: T2, Adenosine receptor A1 (Homo sapiens, UniProt P30542); test: Displacement of [3H]DPCPX from human A1 adenosine receptor expressed in CHO cell membranes measured after 2 hrs by scintillation spectrometric method
T2 sequence (P30542 whole entry): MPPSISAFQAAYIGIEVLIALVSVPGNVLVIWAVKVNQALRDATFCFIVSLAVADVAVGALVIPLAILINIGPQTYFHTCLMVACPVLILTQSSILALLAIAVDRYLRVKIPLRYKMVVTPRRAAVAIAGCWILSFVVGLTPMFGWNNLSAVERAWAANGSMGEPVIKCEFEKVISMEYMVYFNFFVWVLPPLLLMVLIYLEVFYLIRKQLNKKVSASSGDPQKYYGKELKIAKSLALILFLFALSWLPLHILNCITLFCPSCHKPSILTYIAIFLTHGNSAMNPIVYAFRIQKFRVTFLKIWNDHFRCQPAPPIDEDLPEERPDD

[3] = target: Adenosine receptor A2a (Homo sapiens, UniProt P29274); test: Displacement of [3H]ZM241385 from human A2A adenosine receptor expressed in HEK293 cell membranes measured after 2 hrs by scintillation spectrometric method
Chain of Adenosine receptor A2a (P29274 whole entry): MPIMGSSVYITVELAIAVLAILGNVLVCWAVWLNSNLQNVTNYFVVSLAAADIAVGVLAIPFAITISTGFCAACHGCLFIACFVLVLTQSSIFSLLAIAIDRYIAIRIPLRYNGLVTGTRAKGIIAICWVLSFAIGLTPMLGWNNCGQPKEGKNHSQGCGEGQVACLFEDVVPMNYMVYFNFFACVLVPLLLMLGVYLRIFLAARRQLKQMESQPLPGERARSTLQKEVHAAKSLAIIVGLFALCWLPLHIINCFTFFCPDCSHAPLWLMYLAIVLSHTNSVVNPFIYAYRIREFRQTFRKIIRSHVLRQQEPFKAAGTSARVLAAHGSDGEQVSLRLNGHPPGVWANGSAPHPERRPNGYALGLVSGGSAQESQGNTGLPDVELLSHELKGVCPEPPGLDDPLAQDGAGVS

[4] = target: T3, Adenosine receptor A3 (Homo sapiens, UniProt P0DMS8, Y265F); test: Displacement of [3H]PSB11 from human A3 adenosine receptor Y265F (7.36) mutant transiently expressed in CHOK1 cell membranes measured after 2 hrs by scintillation spectrometric method
T3 sequence (P0DMS8 whole entry): T1 sequence (P0DMS8 whole entry)
Procedure, shortened: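 Membranes (15 µg) in 50 mM Tris-HCl, 5 mM MgCl2, 0.01% CHAPS, 1 mM EDTA, pH 7.4. Six competitor concentrations with ~10 nM [3H]PSB-11, 2 h at 25 °C. NSB from 100 µM NECA; filtration and scintillation counting; one-site fit. Three experiments, duplicate.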

Structure (SMILES)	Ki [1] [nM]	further results
CCCn1c(=O)c2c(nc3cc(OC)ccn32)n(CCCCOC(=O)c2cccc(S(=O)(=O)F)c2)c1=O	79	
CCCn1c(=O)c2c(nc3cc(OC)ccn32)n(CCCNC(=O)c2ccc(S(C)(=O)=O)cc2)c1=O		Ki [2]: 15800 nM; Ki [3]: 6310 nM; IC50 [4]: 794 nM
CCCn1c(=O)c2c(nc3cc(OC)ccn32)n(CCOC(=O)c2ccc(S(=O)(=O)F)cc2)c1=O	200	
CCCn1c(=O)c2c(nc3cc(OC)ccn32)n(CCCOC(=O)c2ccc(S(=O)(=O)F)cc2)c1=O	20	
CCCn1c(=O)c2c(nc3cc(OC)ccn32)n(CCOC(=O)c2cccc(S(=O)(=O)F)c2)c1=O	398	
CCCn1c(=O)c2c(nc3cc(OC)ccn32)n(CCCCNC(=O)c2cccc(S(=O)(=O)F)c2)c1=O	158	
CCCn1c(=O)c2c(nc3cc(OC)ccn32)n(CCCNC(=O)c2ccc(S(=O)(=O)F)cc2)c1=O		Ki [2]: 794 nM; Ki [3]: 1260 nM
CCCn1c(=O)c2c(nc3cc(OC)ccn32)n(CCCCOC(=O)c2ccc(S(=O)(=O)F)cc2)c1=O	32	
CCCn1c(=O)c2c(nc3cc(OC)ccn32)n(CCCOC(=O)c2cccc(S(=O)(=O)F)c2)c1=O	100	
CCCn1c(=O)c2c(nc3cc(OC)ccn32)n(CCCCNC(=O)c2ccc(S(=O)(=O)F)cc2)c1=O	32	
CCCn1c(=O)c2c(nc3cc(OC)ccn32)n(CCCNC(=O)c2cccc(S(=O)(=O)F)c2)c1=O	32	
